ChEMBL document CHEMBL1155442, “Click chemistry approach to new N-substituted aminocyclitols as potential pharmacological chaperones for Gaucher disease” (J Med Chem, 2010)
Activity calls are given as the source filed them. No cut-off for these calls is given here.

Legend:
Saccharomyces cerevisiae = experiment: Inhibition of yeast alpha-glucosidase at 0.1 mM
[1] = target: T1, Lysosomal acid glucosylceramidase (Homo sapiens) (UniProt P04062); experiment: Binding affinity to recombinant beta-glucocerebrosidase assessed as enzymatic activity at 150 uM after 40 mins by thermal stabilization assay relative to control
T1 sequence (whole entry): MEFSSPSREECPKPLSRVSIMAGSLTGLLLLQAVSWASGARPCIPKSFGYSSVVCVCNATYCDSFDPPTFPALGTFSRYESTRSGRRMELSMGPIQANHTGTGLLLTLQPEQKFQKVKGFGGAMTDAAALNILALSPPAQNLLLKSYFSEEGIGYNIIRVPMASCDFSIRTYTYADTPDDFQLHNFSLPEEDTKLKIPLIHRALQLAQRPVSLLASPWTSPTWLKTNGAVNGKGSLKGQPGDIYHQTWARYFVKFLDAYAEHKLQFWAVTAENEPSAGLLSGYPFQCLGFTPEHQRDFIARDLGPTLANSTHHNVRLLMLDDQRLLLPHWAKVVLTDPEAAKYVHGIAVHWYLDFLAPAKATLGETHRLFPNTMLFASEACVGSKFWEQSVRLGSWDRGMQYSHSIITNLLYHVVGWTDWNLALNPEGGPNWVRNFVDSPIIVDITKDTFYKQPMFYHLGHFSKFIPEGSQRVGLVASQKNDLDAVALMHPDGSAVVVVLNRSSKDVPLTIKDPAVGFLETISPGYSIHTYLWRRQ

[2] = target: T2, Lysosomal acid glucosylceramidase (Homo sapiens, UniProt P04062); experiment: Inhibition of recombinant beta-glucocerebrosidase at pH 5.2 after 10 mins by fluorimetry
T2 sequence (P04062 whole entry): T1 sequence (whole entry)

[3] = target: T1, Lysosomal acid glucosylceramidase (Homo sapiens); experiment: Binding affinity to recombinant beta-glucocerebrosidase assessed as enzymatic activity at 150 uM after 60 mins by thermal stabilization assay relative to control
[4] = target: T2, Lysosomal acid glucosylceramidase; experiment: Competitive inhibition of beta-glucocerebrosidase at pH 5.2 by Lineweaver-Burke plot analysis
[5] = target: T1, Lysosomal acid glucosylceramidase (Homo sapiens); experiment: Binding affinity to recombinant beta-glucocerebrosidase assessed as enzymatic activity at 10 uM after 40 mins by thermal stabilization assay relative to control
In short: (§1)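 Recombinant GCase (imiglucerase, 2 mg/mL aliquots) held at pH 7.4 and 48 °C with 0 (control) or 10–150 μM compound. At 20, 40 or 60 min, acetate-phosphate buffer (pH 5.0) and 4 mM 4-methylumbelliferyl β-D-glucoside in McIlvaine pH 5.2 added. Incubated 10 min at 37 °C with 0.1% Triton X-100 and 0.2% taurodeoxycholic acid. Stopped with glycine pH 10.6; 4-MU fluorescence read. Activity expressed relative to enzyme at 37 °C.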

Oryza sativa [6] = experiment: Inhibition of rice alpha-glucosidase at 0.1 mM
[7] = target: T1, Lysosomal acid glucosylceramidase (Homo sapiens); experiment: Binding affinity to recombinant beta-glucocerebrosidase assessed as enzymatic activity at 25 uM after 60 mins by thermal stabilization assay relative to control; in short: as §1
[8] = target: T1, Lysosomal acid glucosylceramidase (Homo sapiens); experiment: Binding affinity to recombinant beta-glucocerebrosidase assessed as enzymatic activity at 50 uM after 60 mins by thermal stabilization assay relative to control
[9] = target: T1, Lysosomal acid glucosylceramidase (Homo sapiens); experiment: Inhibition of beta-glucocerebrosidase in human fibroblast at 20 uM after 24 hrs by fluorescence assay
In short: (§2)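 Wild-type human fibroblasts exposed to compound for 24 h (10, 20 or 50 μM, as listed) with 5 mM substrate. Cellular GCase activity then measured.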

[10] = Cytotoxicity against human fibroblast at 300 uM after 24 hrs by MTT assay; format: cell-based
[11] = target: T1, Lysosomal acid glucosylceramidase (Homo sapiens); experiment: Binding affinity to recombinant beta-glucocerebrosidase assessed as enzymatic activity at 25 uM after 40 mins by thermal stabilization assay relative to control; in short: as §1
[12] = target: T1, Lysosomal acid glucosylceramidase (Homo sapiens); experiment: Binding affinity to recombinant beta-glucocerebrosidase assessed as enzymatic activity at 100 uM after 60 mins by thermal stabilization assay relative to control
[13] = target: T3, Beta-galactosidase (Bos taurus) (UniProt Q58D55); experiment: Inhibition of bovine liver beta-galactosidase at 0.1 mM
T3 sequence (whole entry): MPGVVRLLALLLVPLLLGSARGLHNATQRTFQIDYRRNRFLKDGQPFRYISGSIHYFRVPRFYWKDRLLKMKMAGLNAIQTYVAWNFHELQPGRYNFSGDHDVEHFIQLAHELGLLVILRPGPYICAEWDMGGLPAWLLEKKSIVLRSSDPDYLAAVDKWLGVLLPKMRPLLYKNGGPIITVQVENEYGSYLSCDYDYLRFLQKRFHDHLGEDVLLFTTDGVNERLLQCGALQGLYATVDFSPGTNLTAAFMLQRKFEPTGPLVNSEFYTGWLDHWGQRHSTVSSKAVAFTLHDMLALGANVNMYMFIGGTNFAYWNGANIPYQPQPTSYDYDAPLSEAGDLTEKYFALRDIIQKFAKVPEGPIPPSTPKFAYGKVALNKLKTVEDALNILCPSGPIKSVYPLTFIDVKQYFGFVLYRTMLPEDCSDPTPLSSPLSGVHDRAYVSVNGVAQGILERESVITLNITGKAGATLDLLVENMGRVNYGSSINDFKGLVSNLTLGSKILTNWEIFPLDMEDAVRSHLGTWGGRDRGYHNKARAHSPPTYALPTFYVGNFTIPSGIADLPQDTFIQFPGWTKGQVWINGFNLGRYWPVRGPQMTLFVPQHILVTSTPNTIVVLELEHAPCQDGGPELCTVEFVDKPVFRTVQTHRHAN

[14] = target: T1, Lysosomal acid glucosylceramidase (Homo sapiens); experiment: Binding affinity to recombinant beta-glucocerebrosidase assessed as enzymatic activity at 10 uM after 60 mins by thermal stabilization assay relative to control; in short: as §1
[15] = Selectivity index, ratio of CC50 for human fibroblast to Ki for beta-glucocerebrosidase
[16] = target: T1, Lysosomal acid glucosylceramidase (Homo sapiens); experiment: Binding affinity to recombinant beta-glucocerebrosidase assessed as enzymatic activity at 25 uM after 20 mins by thermal stabilization assay relative to control; in short: as §1
Oryza sativa [17] = experiment: Inhibition of rice alpha-galactosidase at 0.1 mM
[18] = Dissociation constant, pKa of the compound; format: physicochemical
[19] = target: T1, Lysosomal acid glucosylceramidase (Homo sapiens); experiment: Binding affinity to recombinant beta-glucocerebrosidase assessed as enzymatic activity at 100 uM after 20 mins by thermal stabilization assay relative to control
[20] = target: T1, Lysosomal acid glucosylceramidase (Homo sapiens); experiment: Binding affinity to recombinant beta-glucocerebrosidase assessed as enzymatic activity at 50 uM after 20 mins by thermal stabilization assay relative to control
[21] = target: T1, Lysosomal acid glucosylceramidase (Homo sapiens); experiment: Binding affinity to recombinant beta-glucocerebrosidase assessed as enzymatic activity at 150 uM after 20 mins by thermal stabilization assay relative to control
[22] = target: T1, Lysosomal acid glucosylceramidase (Homo sapiens); experiment: Binding affinity to recombinant beta-glucocerebrosidase assessed as enzymatic activity at 50 uM after 40 mins by thermal stabilization assay relative to control
[23] = target: T1, Lysosomal acid glucosylceramidase (Homo sapiens); experiment: Inhibition of beta-glucocerebrosidase in human fibroblast at 50 uM after 24 hrs by fluorescence assay; in short: as §2
[24] = target: T1, Lysosomal acid glucosylceramidase (Homo sapiens); experiment: Inhibition of beta-glucocerebrosidase in human fibroblast at 10 uM after 24 hrs by fluorescence assay; in short: as §2
[25] = target: T2, Lysosomal acid glucosylceramidase; experiment: Inhibition of recombinant beta-glucocerebrosidase at pH 7.4 after 10 mins by fluorimetry
[26] = target: T1, Lysosomal acid glucosylceramidase (Homo sapiens); experiment: Binding affinity to recombinant beta-glucocerebrosidase assessed as enzymatic activity at 10 uM after 20 mins by thermal stabilization assay relative to control; in short: as §1
[27] = target: T1, Lysosomal acid glucosylceramidase (Homo sapiens); experiment: Binding affinity to recombinant beta-glucocerebrosidase assessed as enzymatic activity at 100 uM after 40 mins by thermal stabilization assay relative to control
Prunus dulcis = experiment: Inhibition of sweet almond beta-glucosidase at 0.1 mM
[28] = target: T1, Lysosomal acid glucosylceramidase (Homo sapiens); settings: 0.1 to 0.25 uM
[29] = target: T2, Lysosomal acid glucosylceramidase; experiment: Inhibition of recombinant beta-glucocerebrosidase after 10 mins by fluorimetry
In short: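 Imiglucerase (0.1 mg/mL stock) in McIlvaine buffer, pH 5.2 or 7.4, with 0.2% sodium taurocholate and 0.1% Triton X-100. Preincubated 30 min at 37 °C with or without inhibitor. Then 4 mM 4-methylumbelliferyl-β-D-glucopyranoside added for 10 min at 37 °C. Stopped with glycine/NaOH pH 10.6; 4-MU read at ex 355/em 460 nm. IC50 from % activity vs log[I], at least five concentrations.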

[30] = Cytotoxicity against human fibroblast after 24 hrs by MTT assay; format: cell-based; settings: human fibroblasts

SMILES | inhibition (Saccharomyces cerevisiae) | fold change (FC) [1] | IC50 [2] | fold change (FC) [3] | Ki [4] | fold change (FC) [5] | inhibition (Oryza sativa [6]) | fold change (FC) [7] | fold change (FC) [8] | inhibition [9] | fold change (FC) [11] | fold change (FC) [12] | inhibition [13] | fold change (FC) [14] | Selectivity Index [15] | fold change (FC) [16] | inhibition (Oryza sativa [17]) | pKa [18] | fold change (FC) [19] | fold change (FC) [20] | also measured
CCCCCCCCCCn1cc(CN[C@H]2[C@H](O)[C@@H](O)[C@H](O)[C@@H](O)[C@@H]2O)nn1 | inactive | 10.5 | 100 nM | 25.9 | 90 nM | 3.56 | inactive | 10.2 | 17.2 | 71% | 5.95 | 20.9 | inactive | 4.19 | >=3300 | 2.21 | inactive | 7.1 | 2.91 | 2.7 | Activity [10]: Non-toxic; fold change (FC) [21]: 3.24; fold change (FC) [22]: 8.33; inhibition [23]: 90%; inhibition [24]: 58%; IC50 [25]: 90 nM; fold change (FC) [26]: 1.55; fold change (FC) [27]: 8.88; inhibition (Prunus dulcis): inactive; inhibition [28]: Active; IC50 [29]: 93.3 nM
CCCCCCCCCCCCn1cc(CN[C@H]2[C@H](O)[C@@H](O)[C@H](O)[C@@H](O)[C@@H]2O)nn1 | inactive | 11.5 | 30 nM | 26.2 | 60 nM | 8.48 | inactive | 23.2 | 24.9 | 90% | 9.42 | 28.7 | inactive | 18.7 | 916 | 2.97 | inactive | 7.1 | 3.41 | 3.11 | CC50 at 24 h [30]: 55000 nM; fold change (FC) [21]: 3.21; fold change (FC) [22]: 10.9; inhibition [23]: Toxic; inhibition [24]: 87%; IC50 [25]: 60 nM; fold change (FC) [26]: 2.65; fold change (FC) [27]: 12.8; inhibition (Prunus dulcis): inactive; IC50 [29]: 30.2 nM
